Tested on: not listed separately
Test: Bioavailability in rat of PMEA prodrug
Type: ADME, organism-based
Details: in vivo
In short: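 Male rats fasted 12-18 h, three per route. Reference: parent phosphonate iv bolus 30 mg/kg in normal saline via tail vein. Oral: parent at 30 mg/kg in 5% DMSO/water by gastric intubation; prodrugs as 5% DMSO/water solutions at 24-43 mg/kg PMEA equivalents. Urine collected 0-24 and 24-48 h in metabolism cages. PMEA measured by reversed-phase HPLC with fluorometric detection. Bioavailability = dose-normalized 0-48 h urinary PMEA, oral vs iv.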

Row | Structure (SMILES) | F [%]
1 | CC1(C)CNP(=O)(COCCn2cnc3c(N)ncnc32)NC1 | 5.8
2 | CCN(CC)P(=O)(COCCn1cnc2c(N)ncnc21)N(CC)CC | 7.2
3 | Nc1ncnc2c1ncn2CCOCP(=O)(O)OCC(Cl)(Cl)Cl | 2.5
4 | CC(C)(CO)COP(=O)(O)COCCn1cnc2c(N)ncnc21 | 0
5 | CCN(CC)C(=O)COP(=O)(COCCn1cnc2c(N)ncnc21)OCOC(=O)C(C)(C)C (stereo not given) | 2.2
6 | CC(C)CCOP(=O)(COCCn1cnc2c(N)ncnc21)OCCC(C)C | 0.5
7 | Nc1ncnc2c1ncn2CCOCP(=O)(Oc1ccccc1)Oc1ccccc1 | 11.1
8 | CCOP(=O)(COCCn1cnc2c(N)ncnc21)OCOC(=O)C(C)(C)C (stereo not given) | 34.9
9 | CC(=O)OCC(=O)COC(C)=O | 5.8
10 | CC(C)(C)C(=O)OCOP(=O)(O)COCCn1cnc2c(N)ncnc21 | 6.5
11 | Nc1ncnc2c1ncn2CCOCP(=O)(O)OCc1ccc([N+](=O)[O-])cc1 | 1.9
12 | CCOP(=O)(O)COCCn1cnc2c(N)ncnc21 | 0
13 | Nc1ncnc2c1ncn2CCOCP(=O)(O)OCC(F)(F)CO | 3.5
14 | CCOP(=O)(COCCn1cnc2c(N)ncnc21)OCC | 42
15 | Nc1ncnc2c1ncn2CCOCP(=O)(O)Oc1ccccc1 | 14
16 | COP(=O)(COCCn1cnc2c(N)ncnc21)OC | 0
17 | Nc1ncnc2c1ncn2CCOCP(=O)(O)O [ADEFOVIR] | 7.8

The next lines start with the values.

Row | F [%] | Structure (SMILES)
18 | 44.4 | CC(C)OP(=O)(COCCn1cnc2c(N)ncnc21)OC(C)C
19 | 5 | CC(C)OP(=O)(O)COCCn1cnc2c(N)ncnc21
20 | 1.4 | COP(=O)(O)COCCn1cnc2c(N)ncnc21
21 | 10.6 | CC(C)(CN)CNP(=O)(O)COCCn1cnc2c(N)ncnc21
22 | 0 | CC(C)COP(=O)(COCCn1cnc2c(N)ncnc21)OCC(C)C
23 | 10.6 | Nc1ncnc2c1ncn2CCOCP(=O)(OCC(Cl)(Cl)Cl)OCC(Cl)(Cl)Cl
24 | 0 | CC1(C)COP(=O)(COCCn2cnc3c(N)ncnc32)OC1
25 | 0.7 | Nc1ncnc2c1ncn2CCOCP1(=O)OCCCO1
26 | 3.5 | CCN(CC)C(=O)COP(=O)(O)COCCn1cnc2c(N)ncnc21
27 | 1.7 | Nc1ncnc2c1ncn2CCOCP(=O)(OCc1ccc([N+](=O)[O-])cc1)OCc1ccc([N+](=O)[O-])cc1
28 | 0.8 | CCCCCCCCOP(=O)(O)COCCn1cnc2c(N)ncnc21
29 | 17.3 | CC(C)(C)C(=O)OCOP(=O)(COCCn1cnc2c(N)ncnc21)OCOC(=O)C(C)(C)C [ADEFOVIR DIPIVOXIL]

Tested on: Vero
Test: Concentration that reduced plaque formation by 50% was measured in HSV-2 infected vero cells in vitro
Type: functional, cell-based
Details: Chlorocebus sabaeus
In short: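 Plaque reduction assay against HSV-2 strain G in infected Vero cells. IC50 taken as the concentration giving 50% reduction in plaque formation.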

Row | Structure (SMILES) | IC50 [µM]
30 | CCC(=O)OCOP(=O)(COCCn1cnc2c(N)ncnc21)OCOC(=O)CC | 0.4
31 | CC(C)C(=O)OCOP(=O)(COCCn1cnc2c(N)ncnc21)OCOC(=O)C(C)C | < 0.2
32 | Nc1ncnc2c1ncn2CCOCP(=O)(Oc1ccccc1)Oc1ccccc1 | 77
33 | CC(C)(C)C(=O)OCOP(=O)(O)COCCn1cnc2c(N)ncnc21 | 22
34 | CCOP(=O)(O)COCCn1cnc2c(N)ncnc21 | > 300
35 | CCOP(=O)(COCCn1cnc2c(N)ncnc21)OCC | > 300
36 | Nc1ncnc2c1ncn2CCOCP(=O)(O)Oc1ccccc1 | 95
37 | CC(C)(C)C(=O)OCOP(=O)(COCCn1cnc2c(N)ncnc21)OCOC(=O)C(C)(C)C [ADEFOVIR DIPIVOXIL] | 0.6
38 | Nc1ncnc2c1ncn2CCOCP(=O)(O)O [ADEFOVIR] | 119

Tested on: not listed separately
Test: Oral bioavailability of compound in rat
Type: ADME, organism-based
Details: in vivo, read-out: Bioavailabiility
In short: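 Fasted (12-18 h) male rats, three per route. Prodrugs were given by gastric intubation in 5% DMSO/water at 24-43 mg/kg PMEA equivalents. The reference was PMEA 30 mg/kg as an iv tail-vein bolus in saline. Urine was collected 0-24 and 24-48 h in metabolism cages and PMEA quantified by reversed-phase HPLC with fluorometric detection. Bioavailability is dose-normalized 0-48 h urinary PMEA, oral versus iv.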

Row | Structure (SMILES) | bioavailability [%]
39 | Nc1ncnc2c1ncn2CCOCP(=O)(O)O [ADEFOVIR] | 11

Tested on: not listed separately
Test: Oral bioavailability of compound in monkey
Type: ADME, organism-based
Details: simiiformes, in vivo, read-out: Bioavailabiility

Row | Structure (SMILES) | bioavailability [%]
40 | Nc1ncnc2c1ncn2CCOCP(=O)(O)O [ADEFOVIR] | < 1

Reference: ChEMBL document CHEMBL1127545, “Synthesis, oral bioavailability determination, and in vitro evaluation of prodrugs of the antiviral agent 9-[2-(phosphonomethoxy)ethyl]adenine (PMEA)” (J Med Chem, 1994)
